Measurements reported in ChEMBL document CHEMBL1129435, “Acyclic nucleotide analogs derived from 8-azapurines: synthesis and antiviral activity” (J Med Chem, 1996).
In brackets after ≈: the same amount, converted by molar mass.

Experiments:
[1] = Antiviral activity against herpes simplex virus-1 KOS in E6SM cell culture; assay type: functional, cell-based; conditions: Human alphaherpesvirus 1, E6SM
Procedure, shortened: (§1)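 Confluent cell monolayers in microtiter trays were inoculated with 100 CCID50 of virus. After 1 h adsorption the residual virus was removed. Cells were then incubated with serial compound concentrations (400, 200, 100, ... µg/mL). Cytopathicity was scored once it was complete in untreated infected controls. The value is the 50% inhibitory concentration, or the concentration reducing plaque formation by 50%, in µg/mL.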

[2] = Antiviral activity against thymidine kinase deficient herpes simplex virus-1 HSV-1 TK- VMW-1837 strain in E6SM cell culture; assay type: functional, cell-based; conditions: Human alphaherpesvirus 1, E6SM; procedure, shortened: as §1
Human alphaherpesvirus 2 = assay: Antiviral activity in herpes simple virus-2 (HSV-2) Lyons strain in E6SM cell culture; assay type: functional, organism-based; conditions: Human alphaherpesvirus 2, E6SM; procedure, shortened: as §1
Cytomegalovirus = assay: Antiviral activity against cytomegalovirus (CMV) Davis strain in HEL cell culture; assay type: functional, organism-based; conditions: Human betaherpesvirus 5, HEL; procedure, shortened: as §1
Human alphaherpesvirus 1 = assay: Antiviral activity against thymidine kinase deficient herpes simplex virus-1 HSV-1 TK- B2006 strain in E6SM cell culture; assay type: functional, organism-based; conditions: Human alphaherpesvirus 1, E6SM; procedure, shortened: as §1
Vaccinia virus = assay: Antiviral activity against vaccinia virus (VV) in E6SM cell culture; assay type: functional, organism-based; conditions: Orthopoxvirus vaccinia
[3] = system: Moloney murine sarcoma virus; assay: Compound was tested for anti-retroviral activity against moloney murine sarcoma virus (MSV) in murine C3H/3T3 embryo fibroblast cell culture; assay type: functional, organism-based
Procedure, shortened: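 C3H/3T3 fibroblasts were seeded at 5 × 10⁵ cells/mL. After 24 h they were infected with 80 focus-forming units of MSV for 90-120 min at 37 °C; the virus came from tumours induced by intramuscular inoculation of 3-day-old NMRI mice. The medium was then replaced with fresh medium containing various compound concentrations. Transformation was scored microscopically after 6 days.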

[4] = system: Human immunodeficiency virus 1; assay: Inhibition of human immunodeficiency virus-1 (HIV-1) induced cytopathicity in CEM cells; assay type: functional, organism-based; conditions: Human immunodeficiency virus 1, CCRF-CEM
Procedure, shortened: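 CEM cells (~3 × 10⁵ cells/mL) were infected with HIV-1(IIIB) at 100 CCID50 per µL. Infected cells were plated with compound dilutions and incubated 4 days at 37 °C. Giant cell formation was then examined microscopically.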

Human alphaherpesvirus 3 [5] = assay: Antiviral activity in TK+ varicella zoster virus (VZV) YS strain in HEL cell culture; assay type: functional, organism-based; conditions: Human alphaherpesvirus 3, HEL
Human alphaherpesvirus 3 [6] = assay: Antiviral activity in TK+ varicella zoster virus (VZV) 07/1 strain in HEL cell culture; assay type: functional, organism-based; conditions: Human alphaherpesvirus 3, HEL
[7] = system: Human immunodeficiency virus 2; assay: Inhibition of human immunodeficiency virus-2 (HIV-2) induced cytopathicity in CEM cells; assay type: functional, organism-based; conditions: Human immunodeficiency virus 2, CCRF-CEM
Human alphaherpesvirus 3 [8] = assay: Antiviral activity in TK+ varicella zoster virus (VZV) OKA strain in HEL cell culture; assay type: functional, organism-based; conditions: Human alphaherpesvirus 3, HEL
Human betaherpesvirus 5 = assay: Antiviral activity against cytomegalovirus (CMV) AD169 strain in HEL cell culture; assay type: functional, organism-based; conditions: Human betaherpesvirus 5, HEL; procedure, shortened: as §1
[9] = system: Human immunodeficiency virus 1; assay: Inhibition of human immunodeficiency virus-1 (HIV-1) induced cytopathicity in human MT-4 cells; assay type: functional, organism-based; conditions: Human immunodeficiency virus 1, MT4
Procedure, shortened: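 MT-4 cells (~4 × 10⁵ cells/mL) were infected with HIV-1(IIIB) at 100 CCID50 per µL. Infected cells were seeded into wells containing compound dilutions and incubated 5 days at 37 °C. Viable cells were then counted by trypan blue exclusion in a blood cell counting chamber.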

Compound	IC50 [1]	IC50 [2]	IC50 (Human alphaherpesvirus 2)	IC50 (Cytomegalovirus)	IC50 (Human alphaherpesvirus 1)	IC50 (Vaccinia virus)	IC50 [3]	IC50 [4]	IC50 (Human alphaherpesvirus 3 [5])	IC50 (Human alphaherpesvirus 3 [6])	IC50 [7]	IC50 (Human alphaherpesvirus 3 [8])	IC50 (Human betaherpesvirus 5)	IC50 [9]
C[C@H](Cn1nnc2c(O)nc(N)nc21)OCP(=O)(O)O	20 µg/mL (≈ 65.7 µM)	20 µg/mL (≈ 65.7 µM)	20 µg/mL (≈ 65.7 µM)	35 µg/mL (≈ 115 µM)	> 100 µg/mL	> 100 µg/mL	0.43 µg/mL (≈ 1.41 µM)	2 µg/mL (≈ 6.57 µM)	28 µg/mL (≈ 92 µM)	20 µg/mL (≈ 65.7 µM)	2 µg/mL (≈ 6.57 µM)	40 µg/mL (≈ 131 µM)	50 µg/mL (≈ 164 µM)	2.42 µg/mL (≈ 7.96 µM)
Nc1nc(N)c2nnn(C[C@@H](CO)OCP(=O)(O)O)c2n1	20 µg/mL (≈ 62.7 µM)	40 µg/mL (≈ 125 µM)	40 µg/mL (≈ 125 µM)	100 µg/mL (≈ 313 µM)	20 µg/mL (≈ 62.7 µM)	20 µg/mL (≈ 62.7 µM)	1 µg/mL (≈ 3.13 µM)	> 100 µg/mL	6 µg/mL (≈ 18.8 µM)	6 µg/mL (≈ 18.8 µM)	> 100 µg/mL	9 µg/mL (≈ 28.2 µM)	100 µg/mL (≈ 313 µM)	> 100 µg/mL
Nc1nc(O)c2nn(CCOCP(=O)(O)O)nc2n1	> 400 µg/mL	> 300 µg/mL	> 300 µg/mL	> 40 µg/mL	> 400 µg/mL	150 µg/mL (≈ 517 µM)	> 40 µg/mL	> 100 µg/mL	40 µg/mL (≈ 138 µM)	> 40 µg/mL	> 100 µg/mL	40 µg/mL (≈ 138 µM)	> 100 µg/mL	> 100 µg/mL
Nc1ncnc2nn(CCOCP(=O)(O)O)nc12	> 400 µg/mL	> 400 µg/mL	> 400 µg/mL	> 100 µg/mL	> 400 µg/mL	> 400 µg/mL	> 100 µg/mL		> 100 µg/mL	> 100 µg/mL		> 100 µg/mL	> 100 µg/mL	> 100 µg/mL
C[C@H](Cn1nc2ncnc(N)c2n1)OCP(=O)(O)O	150 µg/mL (≈ 520 µM)	100 µg/mL (≈ 347 µM)	100 µg/mL (≈ 347 µM)	> 40 µg/mL	150 µg/mL (≈ 520 µM)	> 400 µg/mL	2.9 µg/mL (≈ 10.1 µM)	> 100 µg/mL	5 µg/mL (≈ 17.3 µM)	5 µg/mL (≈ 17.3 µM)	> 100 µg/mL	10 µg/mL (≈ 34.7 µM)	> 40 µg/mL	> 100 µg/mL
C[C@H](Cn1nc2nc(N)nc(N)c2n1)OCP(=O)(O)O	> 100 µg/mL	> 200 µg/mL	> 200 µg/mL	> 50 µg/mL	200 µg/mL (≈ 660 µM)	> 100 µg/mL	28.4 µg/mL (≈ 93.7 µM)	> 100 µg/mL	> 50 µg/mL	> 50 µg/mL	> 100 µg/mL	> 50 µg/mL	> 50 µg/mL	> 100 µg/mL
C[C@H](Cn1nc2nc(N)nc(O)c2n1)OCP(=O)(O)O	> 100 µg/mL	> 400 µg/mL	> 400 µg/mL	> 50 µg/mL	> 400 µg/mL	> 400 µg/mL	> 40 µg/mL	20 µg/mL (≈ 65.7 µM)	> 20 µg/mL		20 µg/mL (≈ 65.7 µM)	> 20 µg/mL	> 50 µg/mL	20 µg/mL (≈ 65.7 µM)
Nc1nc(N)c2nnn(CCOCP(=O)(O)O)c2n1	70 µg/mL (≈ 242 µM)	150 µg/mL (≈ 519 µM)	150 µg/mL (≈ 519 µM)	> 40 µg/mL	150 µg/mL (≈ 519 µM)	> 400 µg/mL	0.75 µg/mL (≈ 2.59 µM)		> 40 µg/mL	> 40 µg/mL		> 40 µg/mL	> 40 µg/mL	45.8 µg/mL (≈ 158 µM)
C[C@H](Cn1nnc2c(N)nc(N)nc21)OCP(=O)(O)O	300 µg/mL (≈ 989 µM)	300 µg/mL (≈ 989 µM)	300 µg/mL (≈ 989 µM)	> 50 µg/mL	300 µg/mL (≈ 989 µM)	> 400 µg/mL	1.58 µg/mL (≈ 5.21 µM)	30 µg/mL (≈ 98.9 µM)	> 50 µg/mL	> 50 µg/mL	40 µg/mL (≈ 132 µM)	> 50 µg/mL	> 50 µg/mL	44.4 µg/mL (≈ 146 µM)
Nc1ncnc2c1nnn2CCOCP(=O)(O)O	> 200 µg/mL	> 200 µg/mL	> 200 µg/mL	> 100 µg/mL	> 200 µg/mL	> 400 µg/mL	12.1 µg/mL (≈ 44.1 µM)		> 100 µg/mL	> 100 µg/mL		> 100 µg/mL	> 100 µg/mL	> 100 µg/mL
Nc1nc(O)c2nnn(CCOCP(=O)(O)O)c2n1	2 µg/mL (≈ 6.89 µM)	2 µg/mL (≈ 6.89 µM)	2 µg/mL (≈ 6.89 µM)	2.3 µg/mL (≈ 7.93 µM)	7 µg/mL (≈ 24.1 µM)	0.7 µg/mL (≈ 2.41 µM)	0.32 µg/mL (≈ 1.1 µM)	2 µg/mL (≈ 6.89 µM)	0.04 µg/mL (≈ 0.138 µM)	0.1 µg/mL (≈ 0.345 µM)	2 µg/mL (≈ 6.89 µM)	0.4 µg/mL (≈ 1.38 µM)	2.3 µg/mL (≈ 7.93 µM)	2 µg/mL (≈ 6.89 µM)
C[C@H](Cn1nnc2c(N)ncnc21)OCP(=O)(O)O	70 µg/mL (≈ 243 µM)	100 µg/mL (≈ 347 µM)	100 µg/mL (≈ 347 µM)	> 40 µg/mL	70 µg/mL (≈ 243 µM)	> 400 µg/mL	0.85 µg/mL (≈ 2.95 µM)	7 µg/mL (≈ 24.3 µM)	8 µg/mL (≈ 27.8 µM)	5 µg/mL (≈ 17.3 µM)	10 µg/mL (≈ 34.7 µM)	8 µg/mL (≈ 27.8 µM)	> 40 µg/mL	5.2 µg/mL (≈ 18 µM)
C[C@@H](Cn1nnc2c(O)nc(N)nc21)OCP(=O)(O)O	300 µg/mL (≈ 986 µM)	300 µg/mL (≈ 986 µM)	300 µg/mL (≈ 986 µM)	> 40 µg/mL	> 400 µg/mL	300 µg/mL (≈ 986 µM)	27 µg/mL (≈ 88.8 µM)	40 µg/mL (≈ 131 µM)	4 µg/mL (≈ 13.1 µM)	> 40 µg/mL	85 µg/mL (≈ 279 µM)	10 µg/mL (≈ 32.9 µM)	> 40 µg/mL	52.7 µg/mL (≈ 173 µM)
Nc1ncnc2nn(C[C@@H](CO)OCP(=O)(O)O)nc12	> 400 µg/mL	> 400 µg/mL	> 400 µg/mL	> 200 µg/mL	150 µg/mL (≈ 493 µM)	> 400 µg/mL	> 100 µg/mL		> 100 µg/mL	> 100 µg/mL		> 100 µg/mL	> 200 µg/mL	> 100 µg/mL
